In publication PMC10401071 (Cancer Discovery, 2023):

Test system: growth differentiation factor 15 (GDF-15)
Type: in vivo, human
Settings: all dose-escalation cohorts, both arms
Method in brief: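 Blood drawn for GDF-15, a circulating downstream p53 marker measured as a target-engagement surrogate. Dosing was oral, day 1 every 21 days or days 1 and 8 every 28 days. Cycle 1 sampling: 5 min pre-dose; 1, 2, 3, 4, 5, 6 and 8 h post-dose on day 1; once on days 2, 3, 4, 5 and 8. All dose-escalation cohorts, both arms.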

Cc1c(C(=O)O)ccc2c3n(nc12)[C@@H]1[C@H](C3)N(CC2CC2)[C@@]2(C(=O)Nc3cc(Cl)ccc32)[C@H]1c1cccc(Cl)c1F [brigimadlin]
growth differentiation factor 15 levels (target engagement): time- and dose-dependent increases
